ChEMBL document CHEMBL5303300, “EUbOPEN Chemogenomics Library - Multiplex” (2023)
Values joined by “and” are separate entries in the source; they are usually repeats but may differ in a detail not shown here. Equal values may be shown once.

Legend:
[1] = test system: HEK-293T; test: Multiplex assay against HEK293T; assay type: toxicity, cell-based; settings: human, number of replicates 2
Procedure, shortened: (§1)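 Live cells carried four stains from seeding: Hoechst33342, BioTracker Green Microtubule Cytoskeleton Dye, MitoTracker Red and Annexin V Alexa Fluor 680. They were imaged on a CQ1 microscope at 37°C and 5% CO2 after compound addition. Using CellPathfinder machine-learning gating, cells were split into Hoechst high-intensity objects or normal cells, normal cells into healthy, pyknosed or fragmented nuclei, and pyknosed cells into mitotic or apoptotic; tubulin, mitochondrial-mass and membrane-permeability phenotypes are per cents of healthy-nucleus cells.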

[2] = test system: U2OS; test: Multiplex assay against U2OS; assay type: toxicity, cell-based; settings: human, number of replicates 2; procedure, shortened: as §1
[3] = 24 h, 1 µM, compound concentration 1 uM
[4] = 24 h, 10 µM, compound concentration 10 uM
[5] = 48 h, 1 µM, compound concentration 1 uM
[6] = 48 h, 10 µM, compound concentration 10 uM
[7] = 12 h, 1 µM, compound concentration 1 uM
[8] = 12 h, 10 µM, compound concentration 10 uM

Structure (SMILES): CC(=O)N(CCN(C)C)c1ccc(N/C(=C2\C(=O)Nc3cc(Cl)ccc32)c2ccccc2)cn1
- Population Normal (%) [1, 3]: 93% and 92%
- Population Pyknosed Nuclei (%) [1, 3]: 9% and 8%
- Population Tubulin-Different-Phenotype (%) [1, 3]: 51% and 49%
- Total Cell Count [1, 3]: 869 and 891
- Population Apoptotic (%) [1, 4]: 87% and 94%
- Population Fragmented Nuclei (%) [1, 4]: 6% and 4%
- Population Healthy Nuclei (%) [1, 4]: 80% and 83%
- Population Hoechst High Intensity Objects (%) [1, 4]: 20% and 23%
- Population Membrane Permeable-Phenotype (%) [1, 4]: 0% and 2%
- Population Mitochondria Different-Phenotype (%) [1, 4]: 95% and 92%
- Population Mitotic Cells (%) [1, 4]: 12% and 5%
- Population Normal (%) [1, 4]: 79% and 76%
- Population Pyknosed Nuclei (%) [1, 4]: 13% and 12%
- Population Tubulin-Different-Phenotype (%) [1, 4]: 93% and 92%
- Total Cell Count [1, 4]: 229 and 181
- Population Apoptotic (%) [1, 5]: 12% and 13%
- Population Fragmented Nuclei (%) [1, 5]: 11% and 6%
- Population Healthy Nuclei (%) [1, 5]: 83% and 88%
- Population Hoechst High Intensity Objects (%) [1, 5]: 7% and 9%
- Population Membrane Permeable-Phenotype (%) [1, 5]: 3%
- Population Mitochondria Different-Phenotype (%) [1, 5]: 1% and 3%
- Population Mitotic Cells (%) [1, 5]: 87% and 86%
- Population Normal (%) [1, 5]: 93% and 90%
- Population Pyknosed Nuclei (%) [1, 5]: 4% and 5%
- Population Tubulin-Different-Phenotype (%) [1, 5]: 25% and 29%
- Total Cell Count [1, 5]: 1828 and 1568
- Population Apoptotic (%) [1, 6]: 86% and 90%
- Population Fragmented Nuclei (%) [1, 6]: 9% and 5%
- Population Healthy Nuclei (%) [1, 6]: 81% and 83%
- Population Hoechst High Intensity Objects (%) [1, 6]: 20% and 19%
- Population Membrane Permeable-Phenotype (%) [1, 6]: 0% and 3%
- Population Mitochondria Different-Phenotype (%) [1, 6]: 77% and 80%
- Population Mitotic Cells (%) [1, 6]: 13% and 10%
- Population Normal (%) [1, 6]: 79% and 80%
- Population Pyknosed Nuclei (%) [1, 6]: 8% and 10%
- Population Tubulin-Different-Phenotype (%) [1, 6]: 93%
- Total Cell Count [1, 6]: 324 and 235
- Population Apoptotic (%) [2, 7]: 72% and 71%
- Population Healthy Nuclei (%) [2, 7]: 84% and 68%
- Population Hoechst High Intensity Objects (%) [2, 7]: 0% and 1%
- Population Membrane Permeable-Phenotype (%) [2, 7]: 1% and 10%
- Population Mitochondria Different-Phenotype (%) [2, 7]: 0% and 2%
- Population Mitotic Cells (%) [2, 7]: 27% and 28%
- Population Normal (%) [2, 7]: 100% and 98%
- Population Pyknosed Nuclei (%) [2, 7]: 11% and 12%
- Population Tubulin-Different-Phenotype (%) [2, 7]: 52% and 23%
- Population Apoptotic (%) [2, 8]: 64% and 80%
- Population Fragmented Nuclei (%) [2, 8]: 11% and 8%
- Population Healthy Nuclei (%) [2, 8]: 54% and 60%
- Population Hoechst High Intensity Objects (%) [2, 8]: 0% and 1%
- Population Membrane Permeable-Phenotype (%) [2, 8]: 13% and 19%
- Population Mitochondria Different-Phenotype (%) [2, 8]: 86% and 59%
- Population Mitotic Cells (%) [2, 8]: 35% and 19%
- Population Normal (%) [2, 8]: 100% and 98%
- Population Pyknosed Nuclei (%) [2, 8]: 33% and 30%
- Population Tubulin-Different-Phenotype (%) [2, 8]: 86% and 71%
- Population Apoptotic (%) [2, 3]: 72% and 40%
- Population Fragmented Nuclei (%) [2, 3]: 3% and 11%
- Population Healthy Nuclei (%) [2, 3]: 85% and 79%
- Population Hoechst High Intensity Objects (%) [2, 3]: 0% and 1%
- Population Membrane Permeable-Phenotype (%) [2, 3]: 2% and 4%
- Population Mitochondria Different-Phenotype (%) [2, 3]: 0%
- Population Mitotic Cells (%) [2, 3]: 27% and 60%
- Population Normal (%) [2, 3]: 100% and 98%
- Population Pyknosed Nuclei (%) [2, 3]: 10% and 9%
- Population Tubulin-Different-Phenotype (%) [2, 3]: 59% and 33%
- Population Apoptotic (%) [2, 4]: 93% and 88%
- Population Fragmented Nuclei (%) [2, 4]: 10% and 16%
- Population Healthy Nuclei (%) [2, 4]: 31% and 23%
- Population Hoechst High Intensity Objects (%) [2, 4]: 3% and 4%
- Population Membrane Permeable-Phenotype (%) [2, 4]: 61% and 50%
- Population Mitochondria Different-Phenotype (%) [2, 4]: 76% and 90%
- Population Mitotic Cells (%) [2, 4]: 6% and 11%
- Population Normal (%) [2, 4]: 96% and 95%
- Population Pyknosed Nuclei (%) [2, 4]: 57% and 60%
- Population Tubulin-Different-Phenotype (%) [2, 4]: 87% and 90%
- Population Apoptotic (%) [2, 5]: 82% and 88%
- Population Fragmented Nuclei (%) [2, 5]: 3% and 13%
- Population Healthy Nuclei (%) [2, 5]: 86% and 66%
- Population Hoechst High Intensity Objects (%) [2, 5]: 0%
- Population Membrane Permeable-Phenotype (%) [2, 5]: 2% and 10%
- Population Mitochondria Different-Phenotype (%) [2, 5]: 1% and 5%
- Population Mitotic Cells (%) [2, 5]: 18% and 11%
- Population Normal (%) [2, 5]: 99% and 100%
- Population Pyknosed Nuclei (%) [2, 5]: 9% and 19%
- Population Tubulin-Different-Phenotype (%) [2, 5]: 67% and 47%
- Population Apoptotic (%) [2, 6]: 92% and 100%
- Population Fragmented Nuclei (%) [2, 6]: 26% and 38%
- Population Healthy Nuclei (%) [2, 6]: 11% and 2%
- Population Hoechst High Intensity Objects (%) [2, 6]: 3% and 2%
- Population Membrane Permeable-Phenotype (%) [2, 6]: 52% and 100%
- Population Mitochondria Different-Phenotype (%) [2, 6]: 48% and 100%
- Population Mitotic Cells (%) [2, 6]: 7% and 0%
- Population Normal (%) [2, 6]: 96% and 98%
- Population Pyknosed Nuclei (%) [2, 6]: 61% and 59%
- Population Tubulin-Different-Phenotype (%) [2, 6]: 100%
